From ChEMBL document CHEMBL1131301, “Tyrosine kinase inhibitors. 14. Structure-activity relationships for methylamino-substituted derivatives of 4-[(3-bromophenyl)amino]-6-(methylamino)-pyrido[3,4-d]pyrimidine (PD 158780), a potent and specific inhibitor of the tyrosine kinase activity of receptors for the EGF family of growth factors” (J Med Chem, 1998)
pIC50: −log10 of the molar value. Converted amounts (≈) assume the structure as drawn.

Assays:
[1] = biological target: T1, Epidermal growth factor receptor (Homo sapiens, UniProt P00533); assay: Inhibition of autophosphorylation of epidermal growth factor receptor in A431 cells in culture
T1 sequence (P00533 whole entry): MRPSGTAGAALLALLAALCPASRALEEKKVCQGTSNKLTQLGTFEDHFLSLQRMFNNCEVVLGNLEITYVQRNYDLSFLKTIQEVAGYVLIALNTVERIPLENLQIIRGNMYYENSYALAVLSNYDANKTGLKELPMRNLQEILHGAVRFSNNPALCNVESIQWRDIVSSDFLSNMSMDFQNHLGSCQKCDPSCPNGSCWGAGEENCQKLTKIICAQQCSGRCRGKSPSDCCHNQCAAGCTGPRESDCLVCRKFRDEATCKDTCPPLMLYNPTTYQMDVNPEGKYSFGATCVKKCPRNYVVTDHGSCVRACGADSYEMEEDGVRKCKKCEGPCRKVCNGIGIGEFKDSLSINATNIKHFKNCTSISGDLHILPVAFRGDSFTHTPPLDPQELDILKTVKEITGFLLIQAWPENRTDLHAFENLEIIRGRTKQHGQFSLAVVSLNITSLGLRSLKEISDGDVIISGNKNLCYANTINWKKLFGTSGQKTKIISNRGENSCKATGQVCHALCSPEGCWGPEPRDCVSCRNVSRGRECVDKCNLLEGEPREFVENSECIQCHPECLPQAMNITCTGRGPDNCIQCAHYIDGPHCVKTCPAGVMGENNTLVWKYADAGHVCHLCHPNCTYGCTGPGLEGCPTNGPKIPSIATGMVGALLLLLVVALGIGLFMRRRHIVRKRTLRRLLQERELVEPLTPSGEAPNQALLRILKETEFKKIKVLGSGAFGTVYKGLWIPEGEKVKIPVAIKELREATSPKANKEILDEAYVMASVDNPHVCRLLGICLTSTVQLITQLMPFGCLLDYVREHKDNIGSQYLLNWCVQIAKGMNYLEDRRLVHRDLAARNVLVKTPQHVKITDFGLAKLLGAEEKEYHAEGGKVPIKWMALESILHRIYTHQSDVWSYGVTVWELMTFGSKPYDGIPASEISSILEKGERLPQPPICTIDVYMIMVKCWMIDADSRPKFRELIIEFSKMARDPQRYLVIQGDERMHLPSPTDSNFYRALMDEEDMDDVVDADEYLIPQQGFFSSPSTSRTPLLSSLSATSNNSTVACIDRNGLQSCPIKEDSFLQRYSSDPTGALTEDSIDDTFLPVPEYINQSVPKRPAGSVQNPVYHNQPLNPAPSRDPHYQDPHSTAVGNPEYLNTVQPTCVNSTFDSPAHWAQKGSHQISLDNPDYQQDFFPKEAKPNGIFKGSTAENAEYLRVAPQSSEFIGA

[2] = biological target: T1, Epidermal growth factor receptor; assay: (§1) Inhibition of tyrosine/glutamic acid copolymer phosphorylation by epidermal growth factor receptor prepared of human A431
Mus musculus [3] = assay: Difference in days for treated (T) and control (C) EGFR tumor fragments to reach 750 mg in mice at 38 mg/kg ip dose, administration days 1-15; type: functional; settings: route intraperitoneal
Mus musculus [4] = assay: Weight change of EGFR tumor bearing mice at 38 mg/kg ip dose, days 1-15 administration; type: functional; settings: route intraperitoneal
Mus musculus [5] = assay: Ratio of the median treated EGFR tumor mass (mg)/median control mass*100% in mice at 38 mg/kg dose, ip b.i.d. days 1-15 administration; type: functional; settings: route intraperitoneal
Procedure, shortened: (§2)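 Nude mice (NCr nu/nu, 18-22 g) were randomized and implanted sc with tumor fragments in the right axilla on day 0. Tumor lines were A431 epidermoid, NIH 3T3 fibroblasts transfected with human EGFR, and MCF-7 breast. Dosing was ip or oral, by average cage weight, with 6 mice/dose group. Vehicle was 6% dimethylacetamide/94% 50 mM sodium lactate pH 4.0 (suspension), or isethionate salt in water.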

[6] = biological target: T1, Epidermal growth factor receptor; assay: Inhibition of EGF-dependent autophosphorylation of EGF-R in A431 cells
[7] = Aqueous solubility ([…] degree C); type: physicochemical; settings: for solubility: water, read-out: S
[8] = biological target: T1, Epidermal growth factor receptor; assay: as §1; remark: listed apart in the source
[9] = biological target: T2, Fibroblast growth factor receptor (Homo sapiens, UniProt P22607+P11362+P22455+P21802); assay: (§3) Inhibition of fibroblast growth factor receptor(FGFR); type: functional
Insulin receptor [10] = biological target: T3, Insulin receptor (Homo sapiens, UniProt P06213); assay: (§4) Inhibition of insulin receptor(IR); type: functional
T3 sequence (P06213 28-758 limits assumed): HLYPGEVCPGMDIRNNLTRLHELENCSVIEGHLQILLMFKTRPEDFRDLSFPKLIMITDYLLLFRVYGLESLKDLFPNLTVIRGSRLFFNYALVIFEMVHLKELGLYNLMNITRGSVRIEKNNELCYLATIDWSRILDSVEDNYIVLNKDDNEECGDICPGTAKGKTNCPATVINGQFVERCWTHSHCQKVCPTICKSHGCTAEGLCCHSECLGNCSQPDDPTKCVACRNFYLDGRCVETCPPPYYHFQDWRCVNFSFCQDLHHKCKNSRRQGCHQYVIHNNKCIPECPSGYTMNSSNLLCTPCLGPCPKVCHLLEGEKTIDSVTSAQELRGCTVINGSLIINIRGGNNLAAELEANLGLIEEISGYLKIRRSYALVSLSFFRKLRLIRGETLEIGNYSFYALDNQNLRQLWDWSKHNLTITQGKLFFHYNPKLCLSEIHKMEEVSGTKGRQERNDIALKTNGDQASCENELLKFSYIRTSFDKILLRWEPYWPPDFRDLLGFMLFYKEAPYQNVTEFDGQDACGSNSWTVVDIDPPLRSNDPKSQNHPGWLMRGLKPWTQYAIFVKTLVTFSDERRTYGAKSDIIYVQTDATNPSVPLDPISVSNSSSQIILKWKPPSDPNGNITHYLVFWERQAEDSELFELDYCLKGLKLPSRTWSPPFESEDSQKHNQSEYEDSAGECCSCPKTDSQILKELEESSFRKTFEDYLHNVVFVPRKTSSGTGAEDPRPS
T3 sequence (P06213 763-1382 limits assumed): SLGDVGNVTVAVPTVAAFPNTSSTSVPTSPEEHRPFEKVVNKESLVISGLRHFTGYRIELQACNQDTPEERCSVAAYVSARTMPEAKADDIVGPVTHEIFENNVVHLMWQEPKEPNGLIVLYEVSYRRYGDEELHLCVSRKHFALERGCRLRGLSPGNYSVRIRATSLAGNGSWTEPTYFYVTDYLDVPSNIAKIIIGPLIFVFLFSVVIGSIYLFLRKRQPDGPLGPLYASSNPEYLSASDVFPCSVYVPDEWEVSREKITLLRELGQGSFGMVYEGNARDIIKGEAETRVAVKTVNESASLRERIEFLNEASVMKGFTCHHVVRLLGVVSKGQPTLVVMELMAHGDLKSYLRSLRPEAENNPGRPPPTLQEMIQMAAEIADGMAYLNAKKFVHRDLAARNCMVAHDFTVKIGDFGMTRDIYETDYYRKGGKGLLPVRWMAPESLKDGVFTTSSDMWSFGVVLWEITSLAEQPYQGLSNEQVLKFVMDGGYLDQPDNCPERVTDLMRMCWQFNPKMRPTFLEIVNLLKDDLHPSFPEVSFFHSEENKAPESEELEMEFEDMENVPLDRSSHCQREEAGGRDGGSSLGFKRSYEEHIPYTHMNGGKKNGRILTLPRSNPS

[11] = biological target: Receptor tyrosine-protein kinase erbB-2 (Homo sapiens, UniProt P04626); assay: Inhibition of heregulin-dependent autophosphorylation of ErbB2 receptor in MDA-MB-453 cells; type: functional, cell-based
Chain of Receptor tyrosine-protein kinase erbB-2 (P04626 whole entry, the tested form may be a part): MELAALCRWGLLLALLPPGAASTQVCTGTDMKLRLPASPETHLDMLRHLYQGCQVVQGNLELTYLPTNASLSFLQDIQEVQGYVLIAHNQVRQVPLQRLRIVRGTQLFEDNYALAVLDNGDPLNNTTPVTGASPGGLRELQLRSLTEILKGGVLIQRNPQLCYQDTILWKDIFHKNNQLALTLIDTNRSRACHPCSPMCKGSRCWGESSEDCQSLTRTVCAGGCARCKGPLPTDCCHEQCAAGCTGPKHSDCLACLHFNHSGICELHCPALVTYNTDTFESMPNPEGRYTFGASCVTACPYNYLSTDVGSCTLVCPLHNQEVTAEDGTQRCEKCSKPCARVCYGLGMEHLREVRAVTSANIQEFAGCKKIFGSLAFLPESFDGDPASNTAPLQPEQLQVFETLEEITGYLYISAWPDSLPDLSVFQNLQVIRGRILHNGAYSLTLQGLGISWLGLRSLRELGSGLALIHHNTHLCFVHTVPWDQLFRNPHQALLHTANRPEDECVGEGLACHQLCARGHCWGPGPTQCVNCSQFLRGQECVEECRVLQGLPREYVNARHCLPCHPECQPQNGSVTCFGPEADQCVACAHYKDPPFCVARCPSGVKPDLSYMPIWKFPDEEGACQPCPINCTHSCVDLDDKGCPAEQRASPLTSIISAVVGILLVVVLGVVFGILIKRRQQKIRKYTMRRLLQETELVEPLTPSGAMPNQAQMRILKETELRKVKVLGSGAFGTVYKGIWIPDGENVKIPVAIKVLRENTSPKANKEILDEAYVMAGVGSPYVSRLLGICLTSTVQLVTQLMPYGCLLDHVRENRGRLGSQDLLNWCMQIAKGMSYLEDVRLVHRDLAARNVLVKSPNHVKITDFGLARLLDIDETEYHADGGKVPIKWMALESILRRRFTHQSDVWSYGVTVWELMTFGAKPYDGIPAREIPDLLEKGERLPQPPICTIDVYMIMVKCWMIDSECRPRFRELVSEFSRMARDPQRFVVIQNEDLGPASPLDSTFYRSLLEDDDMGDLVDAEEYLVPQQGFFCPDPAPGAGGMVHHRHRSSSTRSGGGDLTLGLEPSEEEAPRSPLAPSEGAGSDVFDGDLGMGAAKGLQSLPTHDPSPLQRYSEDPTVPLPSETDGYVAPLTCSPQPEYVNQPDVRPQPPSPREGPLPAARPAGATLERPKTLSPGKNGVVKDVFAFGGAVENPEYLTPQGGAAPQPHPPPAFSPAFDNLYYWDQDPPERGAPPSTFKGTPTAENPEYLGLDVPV

Mus musculus [12] = assay: Difference in days for treated (T) and control (C) EGFR tumor fragments to reach 750 mg in mice at 200 mg/kg peroral dose, administration days 1-15; type: functional; settings: route oral
Mus musculus [13] = assay: Difference in days for treated (T) and control (C) EGFR tumor fragments to reach 750 mg in mice at 25 mg/kg ip dose, administration days 1-15; type: functional; settings: route intraperitoneal
MCF7 [14] = assay: Difference in days for treated (T) and control (C) MCF-7 tumor fragments to reach 750 mg in mice at 25 mg/kg ip dose, administration days 1-15; type: functional; settings: route intraperitoneal
A-431 [15] = assay: Ratio of treated and control A431 median tumor mass*100% in mice at 25 mg/kg peroral dose, days 7-21 administration; type: functional; settings: route intraperitoneal, in the assay text read “intraperitoneal” for “peroral”; procedure, shortened: as §2
Mus musculus [16] = assay: Ratio of treated and control EGFR median tumor mass*100% in mice at 200 mg/kg peroral dose, days 1-15 administration; type: functional; settings: route oral; procedure, shortened: as §2
Mus musculus [17] = assay: Ratio of treated and control EGFR median tumor mass*100% in mice at 25 mg/kg ip dose, days 1-15 administration; type: functional; settings: route intraperitoneal; procedure, shortened: as §2
MCF7 [18] = assay: Ratio of treated and control MCF-7 median tumor mass*100% in mice at 25 mg/kg ip dose, days 1-15 administration; type: functional; settings: route intraperitoneal; procedure, shortened: as §2
Mus musculus [19] = assay: Net reduction in EGFR tumor burden between the first and last treatments in mice at 25 mg/kg ip dose, days 1-15 administration; type: functional; settings: route intraperitoneal
Procedure, shortened: (§5)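 NCr nu/nu nude mice (18-22 g) were randomized and implanted sc with A431 epidermoid, human-EGFR-transfected NIH 3T3 fibroblast, or MCF-7 breast tumor fragments in the right axilla on day 0. Dosing was ip or oral, by average cage weight, with 6 mice per dose group. Log net cell kill is the net reduction in tumor burden between the first and last treatments.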

MCF7 [20] = assay: Net reduction in MCF-7 tumor burden between the first and last treatments in mice at 25 mg/kg ip dose, days 1-15 administration; type: functional; settings: route intraperitoneal; procedure, shortened: as §5
MCF7 [21] = assay: Weight change in MCF-7 tumor bearing mice at 25 mg/kg ip dose, days 1-15 administration; type: functional; settings: route intraperitoneal
A-431 [22] = assay: Weight change in A431 tumor bearing mice at 25 mg/kg ip dose, days 7-21 administration; type: functional; settings: route intraperitoneal
Mus musculus [23] = assay: Weight change of EGFR tumor bearing mice at 200 mg/kg peroral dose, days 1-15 administration; type: functional, organism-based; parameters: dose 200 mg/kg
Mus musculus [24] = assay: Weight change of EGFR tumor bearing mice at 25 mg/kg ip dose, days 1-15 administration; type: functional; settings: route intraperitoneal
[25] = (§6) Inhibition of Platelet-derived growth factor receptor (PDGFR); type: functional
[26] = biological target: T4, Proto-oncogene tyrosine-protein kinase Src (Homo sapiens, UniProt P12931); assay: (§7) Inhibition of c-Src tyrosine kinase; type: functional
T4 sequence (P12931 2-536 limits assumed): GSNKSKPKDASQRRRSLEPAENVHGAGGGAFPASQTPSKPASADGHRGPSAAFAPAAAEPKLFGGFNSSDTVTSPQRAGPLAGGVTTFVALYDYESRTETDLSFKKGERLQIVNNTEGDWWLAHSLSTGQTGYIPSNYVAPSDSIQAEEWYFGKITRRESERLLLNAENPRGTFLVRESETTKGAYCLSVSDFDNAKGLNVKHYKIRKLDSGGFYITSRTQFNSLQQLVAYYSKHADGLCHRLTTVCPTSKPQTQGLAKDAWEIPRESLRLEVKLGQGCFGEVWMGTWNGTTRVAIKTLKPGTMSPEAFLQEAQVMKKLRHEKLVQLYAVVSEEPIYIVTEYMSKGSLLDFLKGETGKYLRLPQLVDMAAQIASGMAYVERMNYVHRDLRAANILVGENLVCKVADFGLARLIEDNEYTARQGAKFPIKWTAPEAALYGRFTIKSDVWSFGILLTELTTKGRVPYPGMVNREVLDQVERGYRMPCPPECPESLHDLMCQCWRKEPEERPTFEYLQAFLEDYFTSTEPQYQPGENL

Mus musculus [27] = assay: Log net cell kill of A431 tumor bearing mice at 25 mg/kg intraperitoneal dose, days 7-21 administration
A-431 [28] = assay: Difference in days for treated (T) and control (C) A431 tumor fragments to reach 750 mg in mice at 25 mg/kg intraperitoneal dose, administration days 7-21
SK-OV-3 [29] = assay: Difference in days for treated (T) and control (C) SKOV-3 tumor fragments to reach 750 mg in mice at 30 mg/kg ip dose, administration days 10-14,17-21,24-28; type: functional; settings: route intraperitoneal
Mus musculus [30] = assay: Difference in days for treated (T) and control (C) EGFR tumor fragments to reach 750 mg in mice at 400 mg/kg peroral dose, administration days 1-15; type: functional; settings: route oral
MCF7 [31] = assay: Difference in days for treated (T) and control (C) MCF-7 tumor fragments to reach 750 mg in mice at 50 mg/kg ip dose, administration days 1-15; type: functional; settings: route intraperitoneal
A-431 [32] = assay: Ratio of treated and control A431 median tumor mass*100% in mice at 100 mg/kg peroral dose, days 7-21 administration; type: functional; settings: route oral; procedure, shortened: as §2
Mus musculus [33] = assay: Ratio of treated and control EGFR median tumor mass*100% in mice at 38 mg/kg ip dose, days 1-15 administration; type: functional; settings: route intraperitoneal; procedure, shortened: as §2
Mus musculus [34] = assay: Ratio of treated and control EGFR median tumor mass*100% in mice at 400 mg/kg peroral dose, days 1-15 administration; type: functional; settings: route oral; procedure, shortened: as §2
MCF7 [35] = assay: Ratio of treated and control MCF-7 median tumor mass*100% in mice at 50 mg/kg ip dose, days 1-15 administration; type: functional; settings: route intraperitoneal; procedure, shortened: as §2
A-431 [36] = assay: Difference in days for treated (T) and control (C) A431 tumors to reach 750 mg in mice at 75 mg/kg ip dose, days 7-21 administration; type: functional; settings: route intraperitoneal; procedure, shortened: as §2
SK-OV-3 [37] = assay: Ratio of treated and control SKOV-3 median tumor mass*100% in mice at 30 mg/kg ip dose, days 10-14,17-21,24-28 administration; type: functional; settings: route intraperitoneal
Mus musculus [38] = assay: Net reduction in EGFR tumor burden between the first and last treatments in mice at 400 mg/kg peroral dose, days 1-15 administration; type: functional; settings: route oral; procedure, shortened: as §5
Mus musculus [39] = assay: Net reduction in EGFR tumor burden between the first and last treatments in mice at 38 mg/kg ip dose, days 1-15 administration; type: functional; settings: route intraperitoneal; procedure, shortened: as §2
A-431 [40] = assay: Difference in days for treated (T) and control (C) A431 tumor fragments to reach 750 mg in mice at 100 mg/kg peroral dose, administration days 7-21; type: functional; settings: route oral
MCF7 [41] = assay: Weight change in MCF-7 tumor bearing mice at 50 mg/kg ip dose, days 1-15 administration; type: functional, organism-based; parameters: dose 50 mg/kg
A-431 [42] = assay: Weight change in A431 tumor bearing mice at 100 mg/kg peroral dose, days 7-21 administration; type: functional; settings: route oral
A-431 [43] = assay: Weight change in A431 tumor bearing mice at 75 mg/kg ip dose, days 7-21 administration; type: functional; settings: route intraperitoneal
Mus musculus [44] = assay: Weight change of EGFR tumor bearing mice at 400 mg/kg peroral dose, days 1-15 administration; type: functional
SK-OV-3 [45] = assay: Weight change in SKOV-3 tumor bearing mice at 30 mg/kg ip dose, days 10-14,17-21,24-28 administration; type: functional; settings: route intraperitoneal
A-431 [46] = assay: Ratio of treated and control A431 median tumor mass*100% in mice at 75 mg/kg dose
[47] = biological target: T2, Fibroblast growth factor receptor; assay: as §3; type: protein assay
Insulin receptor [48] = biological target: T3, Insulin receptor; assay: as §4
Mus musculus [49] = assay: Net reduction in EGFR tumor burden between the first and last treatments in mice at 200 mg/kg peroral dose, days 1-15 administration; type: functional; settings: route oral; procedure, shortened: as §5
A-431 [50] = assay: Net reduction in A431 tumor burden between the first and last treatments in mice at 25 mg/kg ip dose, days 7-21 administration; type: functional; settings: route intraperitoneal; procedure, shortened: as §5
[51] = as §6
[52] = biological target: T4, Proto-oncogene tyrosine-protein kinase Src; assay: as §7
Mus musculus [53] = assay: Weight change of EGFR tumor bearing mice at 25 mg/kg ip dose, days 1-15 administration; settings: route intraperitoneal

| Structure (SMILES) | pIC50 [1] | pIC50 [2] | T-C (Mus musculus [3]) | Weight change (Mus musculus [4]) | pIC50 [6] | solubility [7] | pIC50 [8] | pIC50 [11] | T-C (Mus musculus [12]) | T-C (Mus musculus [13]) | T-C (MCF7 [14]) | T/C (A-431 [15]) | T/C (Mus musculus [16]) | T/C (Mus musculus [17]) | T/C (MCF7 [18]) | Net cell kill (Mus musculus [19]) | Net cell kill (MCF7 [20]) | Weight change (MCF7 [21]) | Weight change (A-431 [22]) | Weight change (Mus musculus [23]) | other results |
| --- | --- | --- | --- | --- | --- | --- | --- | --- | --- | --- | --- | --- | --- | --- | --- | --- | --- | --- | --- | --- | --- |
| CNc1cc2c(Nc3cccc(C)c3)ncnc2cn1 | 7.64 | 9.35 | 2 days | -0.9 g | – | – | – | – | – | – | – | – | – | – | – | – | – | – | – | – | T/C (Mus musculus [5]): 68% |
| CCN(CC)CC(O)CNc1cc2c(Nc3cccc(Br)c3)ncnc2cn1 (centres undefined) | 7.55 | 8.34 | – | – | 7.55 | 36 mM (≈ 16000 µg/mL) | 8.34 | 5.96 | 0 days | 5 days | 3.3 days | 62% | 94% | 44% | 77% | -0.9 log10 | -0.6 log10 | -0.3 g | -0.7 g | Weight gain | IC50 [9]: > 50000 nM; pIC50 (Insulin receptor [10]): < 4.30; Weight change (Mus musculus [24]): -0.9 g; pIC50 [25]: < 4.30; pIC50 [26]: < 4.30; Log net cell kill (Mus musculus [27]): -0.5 log10; T-C (A-431 [28]): 5 days |
| CNc1cc2c(Nc3cccc(Br)c3)ncnc2cn1 | – | – | 3.7 days | -0.1 g | 7.89 | 0.1 mM (≈ 33 µg/mL) | – | 7.28 | – | – | 11.2 days | – | – | – | 14% | – | -0.1 log10 | -0.2 g | – | – | T-C (SK-OV-3 [29]): 0.8 days; T-C (Mus musculus [30]): 1.2 days; T-C (MCF7 [31]): 15.2 days; T/C (A-431 [32]): 38%; T/C (Mus musculus [33]): 38%; T/C (Mus musculus [34]): 67%; T/C (MCF7 [35]): 27%; T-C (A-431 [36]): 8.4 days; T/C (SK-OV-3 [37]): 67%; Net cell kill (Mus musculus [38]): -1.3 log10; log net cell kill (Mus musculus [39]): -1; T-C (A-431 [40]): 16 days; Weight change (MCF7 [41]): Weight gain; Weight change (A-431 [42]): -1.3 g; Weight change (A-431 [43]): -0.8 g; Weight change (Mus musculus [44]): Weight gain; Weight change (SK-OV-3 [45]): -1.6 g; T/C (A-431 [46]): 41% |
| CN(C)CCNc1cc2c(Nc3cccc(Br)c3)ncnc2cn1 | 7.37 | 8.96 | – | – | 7.37 | – | 8.96 | 6.42 | 1.1 days | 3.3 days | – | 66% | 47% | 43% | – | -1 log10 | – | – | -1.4 g | Weight gain | S ([7]; buffer): > 48 mM; IC50 [47]: > 50000 nM; pIC50 (Insulin receptor [48]): < 4.30; Net cell kill (Mus musculus [49]): -1.3 log10; Net cell kill (A-431 [50]): -0.5 log10; pIC50 [51]: < 4.30; pIC50 [52]: < 4.30; Weight change (Mus musculus [53]): -1.1 g; T-C (A-431 [28]): 4.7 days |
